Test results published in paper PMC6044872 (ACS Omega, 2017).

Tests used:
[1] = tested on: MUC1 glycopeptides PDT*R-Tn-20-, 40-, 60-, 100-mer and PDT*R-STn-20-, 40-, 60-, 100-mer; format: binding; settings: ELISA signals with 20-, 60- and 100-mer glycopeptides
Method in brief: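 Streptavidin (10 μg/mL in 50 mM Tris–HCl, pH 7.5) coated overnight at 4 °C; blocked 2 h at RT. Biotinylated Tn- or STn-glycopeptides (20-, 40-, 60-, 100-mer) captured overnight at 4 °C. Antibody overnight at 4 °C, HRP-anti-mouse IgG 2 h at RT. TMB 30 min, H2SO4 stop, A450. Antibody concentration set separately for each antibody.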

[2] = tested on: T-47D breast cancer cells; assay: Flow cytometry binding to T-47D; format: cell-based, human
Method in brief: (§1)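 Cells were grown 48 h, trypsinized and washed in PBS with 10% FBS. 1.0 × 10^6 cells in 200 μL antibody solution, 2 h on ice. FITC-labelled anti-mouse IgG 1 h on ice, then three washes and resuspension in PBS/10% FBS. Analysed by flow cytometry; histograms overlaid on isotype control antibody.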

[3] = tested on: 184A1 mammary epithelial cells; assay: Flow cytometry binding to 184A1; format: cell-based, human
Method in brief: as §1

[4] = tested on: H292 mucoepidermoid carcinoma cells; assay: Flow cytometry binding to H292; format: cell-based, human
Method in brief: as §1

[5] = tested on: Calu-3 lung adenocarcinoma cells; assay: Flow cytometry binding to Calu-3; format: cell-based, human
Method in brief: as §1

[6] = tested on: A549 lung adenocarcinoma epithelial cells; assay: Flow cytometry binding to A549; format: cell-based, human
Method in brief: as §1

Tandem-repeat dependence of binding [1]: tandem-repeat-dependent manner
B1: PankoMab: anti-MUC1 antibody (Glycotope, Germany), established using desialylated MUC1 as the immunogen (antibody, chains of the INN, looked up, V domains shown)
VH: EVQLVESGGGLVQPGGSMRLSCVASGFPFSNYWMNWVRQAPGKGLEWVGEIRLKSNNYTTHYAESVKGRFTISRDDSKNSLYLQMNSLKTEDTAVYYCTRHYYFDYWGQGTLVTVSS
VL: DIVMTQSPLSNPVTPGEPASISCRSSKSLLHSNGITYFFWYLQKPGQSPQLLIYQMSNLASGVPDRFSGSGSGTDFTLRISRVEAEDVGVYYCAQNLELPPTFGQGTKVEIK
Binding to T-47D (in words) [2]: bound only to T-47D
Binding to 184A1 (in words) [3]: hardly bound
Binding to H292 (in words) [4]: hardly bound
Binding to Calu-3 (in words) [5]: hardly bound
Binding to A549 (in words) [6]: hardly bound
